Data on three molecules can be found in ChEMBL document CHEMBL1828509, “Synthesis, pharmacological evaluation and docking studies of coumarin derivatives” (2011).

The structures appear in SMILES notation.

What all share (type): functional
Assay [1] deals with Rattus norvegicus. Put plainly: Antiinflammatory activity in Wistar albino rat assessed as inhibition of carrageenan-induced paw edema at 20 mg/kg, po administered 30 mins before carrageenan challenge measured after 2 hrs by plethysmograph. Summed up: (§1)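 Male Wistar albino rats (150–200 g), six per group, dosed orally with 20 mg/kg suspension; control got 0.1 ml of 1% gum acacia suspension orally. After 30 min, 0.1 ml of 1% carrageenan in normal saline injected sub-plantar into the right hind paw. Paw volume measured by plethysmograph at 0, 1, 2, 3 and 4 h; percent edema inhibition versus control at matching time.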
Background: In the carrageenan paw model, swelling and tenderness develop within hours.

In assay [2] the test system is Rattus norvegicus. Put plainly: Antiinflammatory activity in Wistar albino rat assessed as inhibition of carrageenan-induced paw edema at 20 mg/kg, po administered 30 mins before carrageenan challenge measured after 4 hrs by plethysmograph. Summed up: as §1
The test system of assay [3] is Aspergillus niger. Put plainly: Antifungal activity against Aspergillus niger MTCC 282 at 10 ug/ml. The following applies: read-out: IZ.
Assay [4] deals with Rattus norvegicus. The assay can be described thus: Antiinflammatory activity in Wistar albino rat assessed as inhibition of carrageenan-induced paw edema at 20 mg/kg, po administered 30 mins before carrageenan challenge measured after 1 hr by plethysmograph. Summed up: as §1
In assay [5] the test system is Bacillus subtilis. The assay can be described thus: Antimicrobial activity against Bacillus subtilis MTCC 1789 at 50 ug/ml. The following applies: read-out: IZ.
For the next assay, the system named is Mus musculus. The assay can be described thus: Analgesic activity in mouse assessed as inhibition of acetic acid-induced writhing administered 30 mins before acetic acid challenge measured after 30 mins relative to control. More on the design: concentration or dose not given beside the values. Summed up:
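Groups of six mice (20–30 g, both sexes, pregnant females excluded) dosed with test compound; 30 min later 0.25 ml/mouse of 0.5% acetic acid given i.p. Writhes counted over the next 30 min. Mean writhes per group ± SE; percent decrease versus untreated control mice.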
(Writhing tests count abdominal constrictions after an irritant is injected.)

Assay [6] has as its system Bacillus subtilis. The assay can be described thus: Antimicrobial activity against Bacillus subtilis MTCC 1789 at 10 ug/ml. The following applies: read-out: IZ.
Assay [7] deals with Candida albicans. Put plainly: Antifungal activity against Candida albicans MTCC 183 at 25 ug/ml. The following applies: read-out: IZ.
For assay [8], the system named is Bacillus subtilis. The assay can be described thus: Antimicrobial activity against Bacillus subtilis MTCC 1789 at 25 ug/ml. The following applies: read-out: IZ.
Assay [9] has as its system Rattus norvegicus. The assay can be described thus: Antiinflammatory activity in Wistar albino rat assessed as inhibition of carrageenan-induced paw edema at 20 mg/kg, po administered 30 mins before carrageenan challenge measured after 3 hrs by plethysmograph. The procedure, abridged:
as §1

Assay [10] relates to Escherichia coli. The assay can be described thus: Antimicrobial activity against Escherichia coli MTCC 4315 at 25 ug/ml. The note with it: read-out: IZ.
Assay [11] has as its system Candida albicans. Put plainly: Antifungal activity against Candida albicans MTCC 183 at 10 ug/ml. The note with it: read-out: IZ.
Assay [12] relates to Candida albicans. Put plainly: Antifungal activity against Candida albicans MTCC 183 at 50 ug/ml. The note with it: read-out: IZ.
Assay [13] relates to Aspergillus niger. The assay can be described thus: Antifungal activity against Aspergillus niger MTCC 282 at 25 ug/ml. The following applies: read-out: IZ.
The subject of assay [14] is Escherichia coli. Put plainly: Antimicrobial activity against Escherichia coli MTCC 4315 at 50 ug/ml. The following applies: read-out: IZ.
Assay [15] deals with Aspergillus niger. The assay can be described thus: Antifungal activity against Aspergillus niger MTCC 282 at 50 ug/ml. The following applies: read-out: IZ.

Broadly, the inhibition in vivo is the relative decrease from the control value, in per cent. For the molecule `Cc1cc(=O)oc2cc(OC(=O)CNc3ccccc3[N+](=O)[O-])ccc12`, the inhibition in vivo at 20 mg/kg with Rattus norvegicus [1] was 16.6%; in the assay on Rattus norvegicus [2] it was 15.2%; with Rattus norvegicus [4], 21.4%; in the assay with Rattus norvegicus [9], 15.9%. Further, the zone of inhibition at 10 µg/mL in the assay with Aspergillus niger [3] came out at 10.1 mm; in the assay on Bacillus subtilis [6], 11.2 mm. In the assay on Bacillus subtilis [5], the zone of inhibition at 50 µg/mL amounted to 13.7 mm. In addition, the Activity in the assay on Mus musculus came out at 28%. For the same molecule, the zone of inhibition at 25 µg/mL with Candida albicans [7] amounted to 10.4 mm; in the assay on Bacillus subtilis [8], 12.4 mm; in the assay on Escherichia coli [10] it was 10.1 mm.
On to `Cc1cc(=O)oc2cc(OC(=O)CNN3C=NNC3)ccc12`, for which the zone of inhibition at 10 µg/mL in the assay on Candida albicans [11] stood at 12.4 mm; in the assay on Aspergillus niger [3], 11.2 mm; with Bacillus subtilis [6], 12.5 mm. Also, the inhibition in vivo at 20 mg/kg came out at 42.3% with Rattus norvegicus [1], 22.2% in the assay on Rattus norvegicus [2], 42.8% in the assay with Rattus norvegicus [4] and 27.6% in the assay on Rattus norvegicus [9]. Besides, the zone of inhibition at 50 µg/mL was determined as 15.4 mm in the assay with Candida albicans [12], 18.1 mm in the assay with Bacillus subtilis [5] and 16.2 mm in the assay with Escherichia coli [14]. Besides, the zone of inhibition at 25 µg/mL came to 13.6 mm in the assay with Aspergillus niger [13], 13.4 mm in the assay with Candida albicans [7], 14.3 mm in the assay on Bacillus subtilis [8] and 14.1 mm with Escherichia coli [10]. Moreover, the Activity with Mus musculus stood at 37%.
Take `Cc1cc(=O)oc2cc(OC(=O)CNc3nccs3)ccc12`: the zone of inhibition at 10 µg/mL with Candida albicans [11] is 10.1 mm; with Aspergillus niger [3], 13.4 mm; with Bacillus subtilis [6] it was 10.4 mm. Moreover, the inhibition in vivo at 20 mg/kg amounted to 37.1% in the assay with Rattus norvegicus [1], 32.3% with Rattus norvegicus [2], 39.2% with Rattus norvegicus [4] and 47.8% in the assay with Rattus norvegicus [9]. Besides, the zone of inhibition at 50 µg/mL in the assay on Candida albicans [12] worked out at 12.4 mm; in the assay with Bacillus subtilis [5], 16.9 mm; in the assay with Escherichia coli [14], 18.4 mm; in the assay on Aspergillus niger [15] it was 16.5 mm. Further, the results for the zone of inhibition at 25 µg/mL in the assay on Aspergillus niger [13], in the assay with Bacillus subtilis [8] and in the assay on Escherichia coli [10] were 15.4 mm, 14.4 mm and 10.2 mm, respectively. Moreover, in the assay on Mus musculus, the Activity is listed as 45%.
